Measurements from PMC6220780 (Clinical Pharmacology in Drug Development, 2018).
Like-named read-outs stand apart in the source and are kept apart here. Marks after values point to notes of the source that are not given here.

Key:
[1] = system: Japanese patients with type 2 diabetes mellitus; assay: Safety: adverse events after a single 5-mg dose; type: in vivo, human
How it was run: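 Adverse events were recorded by type and incidence from monitoring of clinical laboratory tests, body weight, vital signs and electrocardiograms. Monitoring covered a 6-day hospital stay with a single oral dose on day 3, plus a follow-up visit 3–5 days after discharge.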

[2] = Urinary excretion of luseogliflozin and metabolites up to 72 hours; type: in vivo, human; details: single 5-mg dose of luseogliflozin
How it was run: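 24-h urine was collected before dosing and over 0–24, 24–48 and 48–72 h after a single oral dose. Parent compound and metabolites were quantified by validated LC-MS/MS after solid-phase extraction with deuterated internal standards (parent LLOQ 0.1 ng/mL). Excretion rates were estimated from the urine concentrations.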

[3] = system: Japanese patients with type 2 diabetes mellitus; assay: 24-hour urinary glucose excretion; type: in vivo, human; details: single 5-mg oral dose, mean ± SD
How it was run: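 Patients were hospitalized for 6 days and 5 nights on a stable diet, with no other antidiabetic drugs. A single oral dose of the test compound was given before breakfast on day 3. Glucose was measured by autoanalyzer in 24-h pooled urine collected before and after dosing.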

[4] = system: Japanese patients with type 2 diabetes mellitus; assay: Plasma glucose; type: in vivo, human; details: for FPG change from baseline / FPG postdose: single 5-mg oral dose, mean ± SD; for changes in plasma glucose AUC0-4 from baseline: single 5-mg dose
How it was run: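 Hospitalized patients received a single oral dose before breakfast on day 3. Plasma glucose was sampled predose and at 0.5, 1, 2, 4, 6, 8, 12 and 24 h and measured by autoanalyzer. AUC was calculated by the linear trapezoidal rule, with change from the day before dosing estimated per patient. Change in AUC0-4 was analyzed by 1-sample t test.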

[5] = type: in vivo, human
How it was run: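 Samples were assayed by validated HPLC-MS/MS (solid-phase extraction, deuterated internal standard, negative-ion MRM; LLOQ 0.05 ng/mL). Parameters came from noncompartmental analysis. Group effects were assessed by ANOVA as geometric mean ratios to the normal-function group with 90% CIs.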

[6] = system: SGLT2; details: cited from earlier work

In the case of `CCOc1ccc(Cc2cc([C@@H]3S[C@H](CO)[C@@H](O)[C@H](O)[C@H]3O)c(OC)cc2C)cc1` [luseogliflozin, (1S)‐1,5‐anhydro‐1‐[5‐(4‐ethoxybenzyl)‐2‐methoxy‐4‐methylphenyl]‐1‐thio‐D‐glucitol], the “AEs judged as moderate: increased blood glucose, patients” value ([1]; 57 patients) is reported as 2, the “AEs judged as moderate: syncope, patients” value ([1]; 57 patients) is reported as 1 and the “number of AEs in the total study population” value ([1]; 57 patients, all of mild to moderate severity) is reported as 12. For the same compound, the “Adverse event: Rash (Skin and subcutaneous tissue disorders)” value ([1]; G1 (n = 11)) was 1, the “All adverse events: number of patients” value ([1]; G1 (n = 11)) was 1 and the “Adverse event: Blood glucose increased (Investigations)” value ([1]; G2 (n = 17)) was 1. For the same compound, the “Adverse event: Bundle branch block, right (Cardiac disorders)” value ([1]; G2 (n = 17)) was 1, the “All adverse events: number of patients” value ([1]; G2 (n = 17)) was 2 and the “All adverse events: number of events” value ([1]; G3a (n = 10)) was 2. The “All adverse events: number of patients” value ([1]; G3a (n = 10)) was 2, the “Adverse event: Blood glucose increased (Investigations)” value ([1]; G3b (n = 13)) was 1 and the “Adverse event: Dizziness (Nervous system disorders)” value ([1]; G3b (n = 13)) was 1. For the same compound, the “Adverse event: Syncope (Nervous system disorders)” value ([1]; G3b (n = 13)) was 1, the “All adverse events: number of patients” value ([1]; G3b (n = 13)) was 3 and the “All adverse events: number of patients” value ([1]; G4 (n = 6)) was 0. For the same compound, the “deaths or serious AEs” value ([1]; any group) was “no deaths or serious AEs were observed”, the “AEs judged to be related to luseogliflozin administration” value ([1]; both judged to be mild) was “rash in the G1 group and dizziness in the G3b group” and the “changes in laboratory parameters or vital signs” value ([1]; during the study, data not shown) was “no clinically relevant changes”. For the same compound, the “number of patients with AEs in the total study population” value ([1]; of the 57 patients) was 8, the “excreted in urine up to 72 hours after administration” value (“excreted in urine up to 72 hours” below) ([2]; G1) was 4.68% and the “excreted in urine up to 72 hours” value ([2]; G2) was 4.15%. The “excreted in urine up to 72 hours” value ([2]; G3a) was 3.25%, the “excreted in urine up to 72 hours” value ([2]; G3b) was 2.90% and the “excreted in urine up to 72 hours” value ([2]; G4) was 2.15%. The “UGE0-24 change from baseline” value ([3]; G1, eGFR ≥90, n = 11) was 88.3 ± 36.9 g/day, the UGE0-24 postdose ([3]; G1, eGFR ≥90, n = 11) was 111 ± 36.0 g/day and the “UGE0-24 change from baseline” value ([3]; G2, eGFR 60–89, n = 17) was 69.7 ± 19.1 g/day. The UGE0-24 postdose ([3]; G2, eGFR 60–89, n = 17) was 82.6 ± 23.8 g/day, the “UGE0-24 change from baseline” value ([3]; G3a, eGFR 45–59, n = 9) was 57.3 ± 14.9 g/day and the UGE0-24 postdose ([3]; G3a, eGFR 45–59, n = 9) was 64.4 ± 24.4 ^b g/day. For the same compound, the “UGE0-24 change from baseline” value ([3]; G3a, eGFR 45–59, n = 9, listed as Luseogliflozin) was 57.3 ± 14.9 ^b g/day, the “UGE0-24 change from baseline” value ([3]; G3b, eGFR 30–44, n = 12) was 35.3 ± 10.8 g/day and the UGE0-24 postdose ([3]; G3b, eGFR 30–44, n = 12) was 39.4 ± 12.9 ^c g/day. For the same compound, the “UGE0-24 change from baseline” value ([3]; G3b, eGFR 30–44, n = 12, listed as Luseogliflozin) was 35.3 ± 10.8 ^c g/day, the “UGE0-24 change from baseline” value ([3]; G4, eGFR <30, n = 6) was 21.8 ± 7.10 g/day and the UGE0-24 postdose ([3]; G4, eGFR <30, n = 6) was 23.7 ± 8.83 g/day. The “FPG change from baseline” value ([4]; G1, eGFR ≥90, n = 11) was -27.4 ± 23.5 mg/dL, the FPG postdose ([4]; G1, eGFR ≥90, n = 11) was 139.7 ± 25.2 mg/dL and the “changes in plasma glucose AUC0-4 from baseline” value (from here on “changes … from baseline”) ([4]; G1, P < .05) was −135 mg⋅h/dL. The “FPG change from baseline” value ([4]; G2, eGFR 60–89, n = 17) was -15.1 ± 13.6 mg/dL, the FPG postdose ([4]; G2, eGFR 60–89, n = 17) was 136.4 ± 37.0 mg/dL and the “changes … from baseline” value ([4]; G2, P < .05) was −104 mg⋅h/dL. The “FPG change from baseline” value ([4]; G3a, eGFR 45–59, n = 9) was −11.3 ± 13.5 ^b mg/dL, the FPG postdose ([4]; G3a, eGFR 45–59, n = 9) was 140.1 ± 26.6 ^b mg/dL and the “changes … from baseline” value ([4]; G3a, P < .05) was −108 mg⋅h/dL. For the same compound, the “FPG change from baseline” value ([4]; G3b, eGFR 30–44, n = 12) was −4.8 ± 11.8 ^c mg/dL, the FPG postdose ([4]; G3b, eGFR 30–44, n = 12) was 135.7 ± 24.3 ^c mg/dL and the “changes … from baseline” value ([4]; G3b) was −30.2 mg⋅h/dL. The “FPG change from baseline” value ([4]; G4, eGFR <30, n = 6) was 2.2 ± 7.9 mg/dL, the FPG postdose ([4]; G4, eGFR <30, n = 6) was 125.8 ± 21.1 mg/dL and the “changes … from baseline” value ([4]; G4) was −32.6 mg⋅h/dL. The “difference in plasma glucose AUC0-4 from G1 (90%CI)” value (from here on “difference … (90%CI)”) ([4]; between G1 and G2) was 32.3 (−22.8–87.5), the “difference … (90%CI)” value ([4]; between G1 and G3a) was 26.7 (−38.6 to 91.9) and the “difference … (90%CI)” value ([4]; between G1 and G3b) was 92.2 (21.9–163). For the same compound, the “difference … (90%CI)” value ([4]; between G1 and G4) was 72.6 (−1.29 to 146), the “ratio of the geometric mean (90%CI) of Cmax to the Cmax of G1” value (shortened to “ratio … (90%CI) of Cmax to the Cmax of G1”) ([5]; G2 versus G1) was 0.922 (0.756–1.13) and the “ratio of the geometric mean of AUCinf (90%CI) to that of G1” value (from here on “ratio … (90%CI) to that of G1”) ([5]; G2 versus G1) was 1.05 (0.900–1.21). The “ratio … (90%CI) of Cmax to the Cmax of G1” value ([5]; G3a versus G1) was 0.939 (0.720–1.22), the “ratio … (90%CI) to that of G1” value ([5]; G3a versus G1) was 1.05 (0.842–1.32) and the “ratio … (90%CI) of Cmax to the Cmax of G1” value ([5]; G3b versus G1) was 0.781 (0.607–1.01). The “ratio … (90%CI) to that of G1” value ([5]; G3b versus G1) was 1.04 (0.879–1.23), the “plasma concentration 72 hours after administration as fraction of the Cmax” value ([5]; G4, single 5-mg dose of luseogliflozin) was “approximately one‐fiftieth” and the “ratio … (90%CI) of Cmax to the Cmax of G1” value ([5]; G4 versus G1) was 0.724 (0.525–0.999). The “ratio … (90%CI) to that of G1” value ([5]; G4 versus G1) was 1.21 (0.947–1.53), the concentration at 72 h ([5]; human, plasma, oral, 5 mg) was 1.28 to 3.15 ng/mL and the “selectivity for SGLT2 over SGLT1” value ([6]; SGLT2 versus SGLT1) was 1770 fold. The IC50 ([6]; read-out: half-maximal inhibitory concentration (IC50) for SGLT2) was 2.26 nM.
